Laboratory results as given in ChEMBL document CHEMBL3813699, “Structure-Activity Relationships of a Diverse Class of Halogenated Phenazines That Targets Persistent, Antibiotic-Tolerant Bacterial Biofilms and Mycobacterium tuberculosis” (J Med Chem, 2016).
Values after ≈ are worked out from the molar mass of the structure shown.

Tests used:
[1] = tested on: Enterococcus faecium; test: Antibiofilm activity against […]-resistant Enterococcus faecium ATCC 700221 assessed as biofilm eradication incubated for 24 hrs by CBD assay; type: functional; settings: for MBC: Enterococcus faecium, ATCC 700221, 24 h
Outline: (§1)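 Calgary Biofilm Device: pegs inoculated with mid-log culture diluted 1,000-fold in TSB + 0.5% glucose, 24 h 37 °C; washed pegs challenged with 2-fold dilutions 24 h 37 °C; pegs moved to fresh TSBG 24 h; MBEC = lowest concentration leaving no turbidity; 2–6 independent experiments.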

[2] = tested on: Staphylococcus aureus; test: Antibacterial activity against methicillin-resistant Staphylococcus aureus BAA-1707 incubated for 16 to 18 hrs by broth microdilution method; type: functional
[3] = Aqueous solubility of compound in media after 16 hrs; type: physicochemical
[4] = Induction of hemolysis in human RBC at 200 uM incubated for 1 hr; type: cell-based, Erythrocyte; settings: red blood cells, read-out: Activity
Outline: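 Human RBCs (EDTA), washed three times in Tris-buffered saline pH 7.2; 2% hRBC with compound at final 200 µM, 1 h 37 °C; supernatant OD405; % hemolysis relative to DMSO (0%) and Triton X (100%).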

[5] = tested on: Mycobacterium tuberculosis; test: Antibacterial activity against Mycobacterium tuberculosis H37Ra ATCC 25177 after 7 days by two-fold serial dilution method; type: functional; settings: H37Ra ATCC 25177, 168 h
[6] = tested on: Enterococcus faecium; test: Antibacterial activity against vancomycin-resistant Enterococcus faecium ATCC 700221 incubated for 16 to 18 hrs by broth microdilution method; type: functional
[7] = tested on: Staphylococcus aureus; test: Antibiofilm activity against methicillin-resistant Staphylococcus aureus isolate 2 assessed as biofilm eradication incubated for 24 hrs by CBD assay; type: functional; settings: for MBC: Staphylococcus aureus, isolate 2, 24 h; outline: as §1
[8] = tested on: Staphylococcus aureus; test: Antibacterial activity against methicillin-resistant Staphylococcus aureus clinical isolate 2 incubated for 16 hrs by broth microdilution method in presence of Fe2+; type: functional; settings: isolate 2, 16 h
[9] = tested on: Staphylococcus epidermidis; test: Antibacterial activity against methicillin-resistant Staphylococcus epidermidis ATCC 35984 incubated for 16 to 18 hrs by broth microdilution method; type: functional
[10] = tested on: Staphylococcus aureus; test: Antibiofilm activity against methicillin-resistant Staphylococcus aureus BAA-1707 assessed as biofilm eradication incubated for 24 hrs by CBD assay; type: functional; settings: for MBC: Staphylococcus aureus, BAA-1707, 24 h; outline: as §1
[11] = tested on: Staphylococcus aureus; test: Antibiofilm activity against methicillin-resistant Staphylococcus aureus BAA-44 assessed as biofilm eradication incubated for 24 hrs by CBD assay; type: functional; outline: as §1
[12] = tested on: Staphylococcus aureus; test: Antibacterial activity against methicillin-resistant Staphylococcus aureus clinical isolate 2 incubated for 16 to 18 hrs by broth microdilution method; type: functional
[13] = tested on: Staphylococcus aureus; test: Antibacterial activity against methicillin-resistant Staphylococcus aureus clinical isolate 2 incubated for 16 hrs by broth microdilution method in presence of tiron; type: functional; settings: isolate 2, 16 h
[14] = tested on: Staphylococcus epidermidis; test: Antibacterial activity against methicillin-resistant Staphylococcus epidermidis ATCC 35984 assessed as biofilm eradication incubated for 24 hrs by CBD assay; type: functional; settings: for MBC: Staphylococcus epidermidis, ATCC 35984, 24 h; outline: as §1
[15] = tested on: HeLa; test: Cytotoxicity against human HeLa cells after 24 hrs by LDH release assay; type: cell-based
Outline: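 HeLa in DMEM + 10% FBS, 37 °C 5% CO2, at 70–80% confluence treated with 25, 50, 100 µM for 24 h; DMSO vehicle; Triton X-100 2% v/v max-LDH control, medium-only negative; supernatant with LDH reaction mix 30 min room temperature, stopped, absorbance 490 nm.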

[16] = tested on: Staphylococcus aureus; test: Antibacterial activity against methicillin-resistant Staphylococcus aureus clinical isolate 2 incubated for 16 hrs by broth microdilution method; type: functional; settings: isolate 2, 16 h
[17] = tested on: Staphylococcus aureus; test: Antibacterial activity against methicillin-resistant Staphylococcus aureus BAA-44 incubated for 16 to 18 hrs by broth microdilution method; type: functional
[18] = tested on: Staphylococcus aureus; test: Antibacterial activity against methicillin-resistant Staphylococcus aureus clinical isolate 2 incubated for 16 hrs by broth microdilution method in presence of Cu2+; type: functional; settings: isolate 2, 16 h
[19] = tested on: Staphylococcus epidermidis; test: Antibiofilm activity against methicillin-resistant Staphylococcus epidermidis ATCC 35984 assessed as reduction in persister cells level within biofilms MBEC incubated for 24 hrs by CBD assay; type: functional; parameters: scale not given: the % may be the effect or the level left
Outline: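 After CBD challenge and recovery, pegs sonicated 30 min in PBS and plated to count viable biofilm cells (CFU/mL) at and below MBEC.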

[20] = tested on: Staphylococcus epidermidis; test: Antibacterial activity against Staphylococcus epidermidis ATCC 12228 incubated for 16 to 18 hrs by broth microdilution method; type: functional

Structure (SMILES)	MBC [1] [µM]	MIC [2] [µM]	hemolysis at 1 h, 200 µM [4] [%]	MIC [5] [µM]	MIC [6] [µM]	MBEC [7] [µM]	MBC [7] [µM]	MIC [8] [µM]	MIC [9] [µM]	MBEC [10] [µM]	MBC [10] [µM]	MIC [12] [µM]	MIC [13] [µM]	MBEC [14] [µM]	MBC [14] [µM]	IC50 [15] [µM]	MBEC [1] [µM]	MIC [17] [µM]	further results
Oc1ccc(I)c2nc3cc(Cl)c(Cl)cc3nc12	3.13 (≈ 1.22 µg/mL)	0.15 (≈ 0.0586 µg/mL)	1.4	3.13 (≈ 1.22 µg/mL)	3.13 (≈ 1.22 µg/mL)	37.5	25 (≈ 9.77 µg/mL)	3.13	0.78 (≈ 0.305 µg/mL)	>200	75 (≈ 29.3 µg/mL)	0.39 (≈ 0.152 µg/mL)	0.2	75	9.38 (≈ 3.67 µg/mL)	> 100			solubility at 16 h [3]: 200 µM (≈ 78.2 µg/mL); MBEC [11]: >200 µM; MBC ([11]; Staphylococcus aureus, BAA-44, 24 h): 75 µM (≈ 29.3 µg/mL)
Oc1ccc(Br)c2nc3cc(Br)c(Br)cc3nc12	> 200	0.56 (≈ 0.242 µg/mL)	≤ 1		6.25 (≈ 2.71 µg/mL)	>200	> 200	25	3.13 (≈ 1.35 µg/mL)			1.56 (≈ 0.675 µg/mL)	0.1	>200	> 200		>200	1.56 (≈ 0.675 µg/mL)	MIC [16]: 12.5 µM (≈ 5.41 µg/mL); MIC [18]: > 100 µM
Oc1c(Br)cc(Br)c2nc3cc(Cl)c(Cl)cc3nc12	0.39 (≈ 0.165 µg/mL)	25 (≈ 10.6 µg/mL)	≤ 1	6.25 (≈ 2.64 µg/mL)	0.39 (≈ 0.165 µg/mL)				0.3 (≈ 0.127 µg/mL)	12.5	6.25 (≈ 2.64 µg/mL)					> 100	0.39	50 (≈ 21.1 µg/mL)	Activity [19]: >99.99%; MIC [20]: 0.08 µM (≈ 0.0338 µg/mL)
